m5-HT2A agonist: mouse Htr2a agonists via beta-arrestin recruitment, primary screen, cell-based, luminescence; 5-hydroxytryptamine receptor 2A (Mus musculus), P35363; CHO-K1 mHTR2A beta-arrestin complementation; percent of 30 µM serotonin response; activation, % at 7.6 µM; hit rate 0.66% among 360,000;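 active = activation above a run cutoff, the mean activation of all tested compounds plus 3 SD, cut at about 14% in these data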
NTR1 agonist: agonists of human NTR1, primary screen, imaging, U2OS cells, beta-arrestin-GFP, high content; NTR1-U2OS beta-arrestin-GFP spot imaging, agonist mode; activation, % at 20 µM; hit rate 0.17% among 330,000; AID 493036, 2011;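 active = activation at or above 40% of the spot to cytoplasm intensity ratio, with at least 20 cells analyzed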
CCR6 antag: CCR6 receptor antagonists, primary screen, cell-based, CHO-K1, luminescence, beta-arrestin, uHTS; C-C chemokine receptor type 6 (Homo sapiens), P51684; CHO-K1 CCR6 PathHunter beta-arrestin, CCL20-stimulated; hit rate 0.49% among 340,000; AID 493098, 2011; inhibition, % at 20 µM;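 active = compounds whose inhibition of the agonist-driven luminescence signal at 20 µM reaches about 50%, limit read from the data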;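 also: cells stimulated with CCL20 at 14 nM final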
Target sequence (P51684 whole entry, looked up): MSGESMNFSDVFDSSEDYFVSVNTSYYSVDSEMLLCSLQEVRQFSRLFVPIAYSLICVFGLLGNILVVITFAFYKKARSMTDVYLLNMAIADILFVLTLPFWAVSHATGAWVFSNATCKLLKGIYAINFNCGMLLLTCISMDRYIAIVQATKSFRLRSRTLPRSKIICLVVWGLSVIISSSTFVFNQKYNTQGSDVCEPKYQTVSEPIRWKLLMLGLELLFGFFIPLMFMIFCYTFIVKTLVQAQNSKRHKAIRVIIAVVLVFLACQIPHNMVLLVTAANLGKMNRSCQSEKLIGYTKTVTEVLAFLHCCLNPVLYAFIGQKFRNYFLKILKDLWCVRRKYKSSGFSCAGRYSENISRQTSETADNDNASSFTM
APJ ag: agonists of human apelin receptor APJ, primary screen, CHO-K1 cells, PathHunter beta-arrestin, luminescence; activation, % at 20 µM; P35414; 0% DMSO wells, 100% apelin; AID 2520, 2010; hit rate 0.11% among 330,000;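 active = activation more than six SD over the plate average, tested at 20 µM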
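Material: CHO-K1 APJ beta-arrestin complementation cell line; Input: cell density 1000 per well; Incubation: compound stimulation 90 min at 25 °C, detection 60 min; Signal: luminescence from split beta-galactosidase complementation, Galacton Star/Emerald II substrate; Controls: DMSO-only wells as negative, 10 nM Apelin-13 as positive control.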
APJ antag: antagonists of human apelin receptor APJ, primary screen, CHO-K1 cells, beta-arrestin complementation, luminescence; inhibition, % at 20 µM; AID 2521, 2010; hit rate 0.32% among 330,000; P35414;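 active = inhibition above about 40% at 20 µM, limit read from the data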;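 also: cells challenged with 10 nM apelin-13 agonist together with compound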
CXCR6 inh: CXCR6 receptor inhibitors, primary screen, cell-based, beta-arrestin, luminescence, CHO-K1 PathHunter, 1536-well | inhibition, % at 20 µM | hit rate 0.36% among 360,000 | AID 602244, 2012; in the data active = inhibition above about 34%, passing the limit was not always enough;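 also: antagonist mode with CXCL16 agonist at 10 nM final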
APJ antag conf: APJ antagonists blocking beta-arrestin recruitment, confirmation, cell-based, luminescence, single concentration, uHTS hits | shares compounds with APJ antag | antagonist mode | inhibition, % at 20 µM | hit rate 66% among 950 | AID 2766, 2010; in the data active = inhibition above about 50%
A number is an active result; . = inactive; / = no result shown. Most compounds without a hit are left out; they make up all but 1.5% or so of the library.

SMILES	m5-HT2A agonist	NTR1 agonist	CCR6 antag	APJ ag	APJ antag	CXCR6 inh	APJ antag conf
COc1ccc(N2CC(C(=O)Nc3ccccc3C(=O)NC3CC3)CC2=O)cc1 (centres undefined)	.	.	.	.	41	.	.
O=C(C1=C[C@H](c2csc3ccccc23)C[C@H](OCCCCO)O1)N1CCN(Cc2ccc3c(c2)OCO3)CC1	.	.	.	.	.	.	/
O=C(Cn1cc(C(=O)C(F)(F)F)c2cc(Br)ccc21)N1CCOCC1	.	.	.	.	.	.	/
CC(=O)N/N=C(/c1ccccc1)C(O)c1ccccc1 (centres undefined)	.	.	.	.	42.9	.	.
ON1C(c2ccccc2C(F)(F)F)N(O)[C@H]2CCCC[C@H]21 (some centres undefined)	.	.	.	.	40.2	.	.
CC(NCC(=O)Nc1ccccc1C(=O)NC1CC1)c1ccco1 (centres undefined)	.	.	.	.	.	.	/
Cc1ccc(S(=O)(=O)N2CCSCCSCCSCCSCC2)cc1	.	/	.	/	/	.	/
COc1ccc(/C=C/C(=O)NC(=S)Nc2cc([N+](=O)[O-])ccc2O)cc1OC	.	.	.	.	42.4	.	59.9
CCc1ccc(N2C(=O)C(Cl)=C(Nc3ccc(C(=O)N4CCCC4)cc3)C2=O)cc1	.	.	.	.	.	.	/
COc1cccc(N=C2NC(=O)/C(=C/c3cc([N+](=O)[O-])ccc3O)S2)c1	.	.	.	.	41.4	.	52.0
COc1ccccc1CNC(=O)CN(CCc1ccccc1)S(C)(=O)=O	.	.	.	.	.	.	/
Cc1ccc(N2C(=O)C(Cc3ccc(O)cc3)NC2=S)cc1C (centres undefined)	.	.	.	.	66.5	.	.
O=C(Nc1ccc(-c2nc3ccccc3o2)cc1)c1ccc2c(c1)OCO2	.	.	.	.	.	.	/
NS(=O)(=O)c1ccc(NNC(=O)c2ccc(Br)o2)c([N+](=O)[O-])c1	.	.	68.6	.	52.2	.	82.2
CCCn1c2ccccc2c2nnc(SCC(=O)Nc3cc(C)on3)nc21	.	.	.	.	.	.	/
CCc1ccc2c(c1)C1(NN=C(c3cccc4ccccc34)S1)C(=O)N2 (centres undefined)	.	.	/	.	42.0	.	.
COc1ccc(N(C(=O)c2csnn2)C(C(=O)NC2CCCC2)c2ccccc2)cc1 (centres undefined)	.	.	.	.	.	.	/
O=C(COC(=O)c1ccncc1)c1ccc(Cl)c(Cl)c1	.	.	.	.	74	.	86
CC(C)Oc1cccc(C(=O)NC(=S)Nc2cccnc2)c1	.	.	.	.	42	.	50
O=C(Cn1nnc2ccccc21)OCC(=O)c1ccc(Cl)c(Cl)c1	.	.	73	.	91	.	111
COc1ccc(C=NNc2ccc([N+](=O)[O-])cc2S(=O)(=O)Nc2ccccc2C(=O)O)cc1OC	.	.	.	.	.	.	/
COc1ccc(CNC(=O)CN(Cc2ccco2)C(=O)CNS(=O)(=O)c2ccc(F)cc2)cc1	.	.	.	.	41	.	.
Cc1ccc(C(=O)NC2CC3CCCC(C2)N3C(=S)NCc2ccco2)cc1 (centres undefined)	.	.	.	.	.	.	/
CC(C)(C)OC(=O)N1CCC[C@H]1c1nnc(SCC(=O)Nc2ccc(Br)cc2)o1	.	.	.	.	55.4	35.8	72.2
CCOc1cc2[nH]c(=O)n(CCCCC(=O)N3CCCCCC3)c(=O)c2cc1OCC	.	.	.	.	44.1	.	.
SMILES	m5-HT2A agonist	NTR1 agonist	CCR6 antag	APJ ag	APJ antag	CXCR6 inh	APJ antag conf
CC1CC(=O)Nc2ccccc2N1C(=O)CSc1ncnc2sccc12 (centres undefined)	.	.	.	.	.	.	/
COc1ccccc1N1C(=O)C2CC(C)=C(C)CC2C1=O (centres undefined)	.	.	.	.	.	.	/
CC(=O)C1=C(c2cccc([N+](=O)[O-])c2)N(C(C)=O)n2c(C)nnc2S1	.	.	70	.	107	.	154
COc1cc(/C=C(\C#N)c2nc3ccccc3s2)cc([N+](=O)[O-])c1O	.	.	60.3	.	50.6	44.5	87.7
Cc1cc(NC(=O)c2c(F)cccc2Cl)n(-c2nc3ccccc3[nH]2)n1	.	.	60.8	.	55.3	.	.
COc1cccc(C(NC(C)=O)c2nc(-c3ccc(F)c(Cl)c3)cs2)c1 (centres undefined)	.	/	/	/	/	.	/
O=C(c1ccc(S(=O)(=O)N2CCCCC2)cc1)N1CCN(CCN2C(=O)c3cccc4cccc(c34)C2=O)CC1	.	.	.	.	.	.	/
Cc1ccccc1CN(C)C[C@H]1OCc2cnnn2CCCC(=O)N([C@@H](C)CO)C[C@@H]1C	.	/	/	/	/	.	/
CNc1ccc(Br)cc1C(O)c1ccccc1 (centres undefined)	.	.	.	.	.	.	/
O=C(NNc1c2ccccc2nc2ccccc12)c1ccccc1Cl	.	.	.	.	.	.	/
COc1cc2cc(CN(CCN3CCCC3)C(=O)Nc3ccc(F)cc3)c(=O)[nH]c2cc1OC	.	.	.	.	.	.	/
COC(=O)c1sc(N)c(C(=O)OC)c1COC(=O)c1c(C)noc1C	.	.	70.2	.	45.6	58.3	95.6
COc1cc(/C=C/c2sc3ccccc3[n+]2CCCS(=O)(=O)[O-])ccc1O	.	.	54.8	.	50.9	51.1	99.6
COc1ccc(Nc2ccnc3ccccc23)cc1	.	.	.	.	.	.	/
Cc1cc(NC(=O)c2c(F)cccc2F)n(-c2nc3ccccc3[nH]2)n1	.	.	.	.	44.3	.	.
CN(C)c1ccc(/C=C2\C(=N)N3C(=NC2=O)Sc2cc(S(C)(=O)=O)ccc23)cc1	/	.	/	.	53.1	/	.
CSc1ccc(S(=O)(=O)N2CCC(C(=O)NCCN3CCOCC3)CC2)cc1	.	.	.	.	.	.	/
Cc1cccc(NC(=O)c2ccc3nccnc3c2)c1C	.	.	.	.	.	.	/
NC(=O)c1sc2nc(-c3ccccc3)c3c(c2c1N)CCCC3	.	.	.	.	47	.	.
CN1C(=O)/C(=C\c2cc(N=Nc3ccccc3)ccc2O)SC1=S	.	.	55	.	68	52	109
CCOc1ccc(N(C(=O)c2ccc(S(=O)(=O)N3CCCC3)cc2)C2C=CS(=O)(=O)C2)cc1 (centres undefined)	.	.	.	.	.	.	/
COc1cc2c(=O)n(Cc3ccccc3)c(=O)n(CC(=O)NCC3CCCO3)c2cc1OC (centres undefined)	.	.	.	.	40.2	.	.
COc1cc(CN2CCC(C(=O)N3CCN(c4ccccc4F)CC3)CC2)cc(OC)c1O	.	.	.	.	.	.	/
COc1cccc(NCc2cc3c(C(C)(C)C)nn(-c4ccccc4)c3[nH]c2=O)c1	.	.	.	.	.	.	/

Screening data: PubChem, several laboratories
